# Calls of active or inactive are those of the source. The rule behind the calls is not given here.
# Experiments:
# J82 [1] = experiment: Induction of apoptosis in human J82 cells assessed as depolarization of mitochondrial membrane potential at 20 uM incubated for 2 hrs by hoechst 33342 staining based fluorescence microscopy; assay type: functional, cell-based
# Summary of the method: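 J82 cells treated 2 h with PXA, then labelled 20 min with TMRE plus Hoechst 33342. ΔΨm read by high-content fluorescence imaging. Untreated medium and 20 µM CCCP served as controls.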
# J82 [2] = experiment: Induction of apoptosis in cisplatin resistant human J82 cells assessed as depolarization of mitochondrial membrane potential at 20 uM incubated for 2 hrs by hoechst 33342 staining based fluorescence microscopy; assay type: functional, cell-based
# Summary of the method: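 J82CisR cells exposed 2 h, then labelled with TMRE and Hoechst 33342 for 20 min. TMRE signal imaged on a high-content fluorescence imaging platform. Untreated medium control and 20 µM CCCP positive control.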
# A2780 [3] = experiment: Induction of apoptosis in human A2780 cells assessed as decrease in mitochondrial membrane potential at 20 uM incubated for 24 hrs by TMRE staining based flow cytometry; assay type: functional, cell-based
# Summary of the method: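 Cells seeded overnight; medium switched to FBS-free just before treatment to avoid TMRE ester cleavage. Exposure 1 h, 2 h or 24 h, then TMRE staining for 20 min. Cells trypsinized, centrifuged at 4 °C and read by flow cytometry. Medium as negative control, 20 µM CCCP as positive control. […]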
# A2780cisR [4] = experiment: Induction of apoptosis in human A2780cisR cells assessed as decrease in mitochondrial membrane potential at 20 uM incubated for 24 hrs by TMRE staining based flow cytometry; assay type: functional, cell-based
# Summary of the method: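 Cells seeded overnight; complete medium swapped for FBS-free medium just before treatment to avoid TMRE ester cleavage. Exposure to PXA for 1 h, 2 h or 24 h. TMRE staining 20 min, cells collected by trypsinisation, ΔΨm read by flow cytometry. Medium served as negative control, 20 µM CCCP as positive control. Mean ± SEM reported.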
# A2780 [5] = experiment: Cell cycle arrest in human A2780 cells assessed as accumulation at G1 phase incubated for 24 hrs by propidium iodide staining based flow cytometry (reference value: 61.8%); assay type: functional
# A2780cisR [6] = experiment: Cell cycle arrest in human A2780cisR cells assessed as accumulation at G1 phase incubated for 24 hrs by propidium iodide staining based flow cytometry (reference value: 68.7%); assay type: functional
# J82 [7] = experiment: Cell cycle arrest in human J82 cells assessed as accumulation at G1 phase incubated for 24 hrs by propidium iodide staining based flow cytometry (reference value: 69.6%); assay type: functional
# J82 [8] = experiment: Cell cycle arrest in cisplatin resistant human J82 cells assessed as accumulation at G1 phase incubated for 24 hrs by propidium iodide staining based flow cytometry (reference value: 78.1%); assay type: functional
Compound,Activity (J82 [1]),Activity (J82 [2]),Activity (A2780 [3]),Activity (A2780cisR [4]),Activity (A2780 [5]) [%],Activity (A2780cisR [6]) [%],Activity (J82 [7]) [%],Activity (J82 [8]) [%]
N#CC(C#N)=NNc1cccc(Cl)c1,Active,Active,Active,Active,,,,
CC(=O)O[C@H]1C(=O)[C@@]2(C)[C@H]([C@H](OC(=O)c3ccccc3)[C@]3(O)C[C@H](OC(=O)[C@H](O)[C@@H](NC(=O)c4ccccc4)c4ccccc4)C(C)=C1C3(C)C)[C@]1(OC(C)=O)CO[C@@H]1C[C@@H]2O [PACLITAXEL],,,,,22.6,21.3,35.1,29.1
